A short description of data set [1]: melting temperature; fluorescence melt of hairpins on a sequencing array, two-state fit, raised by 9.35 °C to match UV melts. Conditions: sodium 0.088 M. The gist of the method: (§1)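 To match UV melts, fitted temperatures were raised by 9.35 °C. These fits were bootstrapped two-state models that gave melting temperature and folding enthalpy, combined by inverse variance over four replicates. The input was normalised Cy3 fluorescence of library hairpins with annealed Cy3 and quencher oligos on a sequenced MiSeq flow cell, imaged in 50 mM Na-HEPES pH 8.0, 25 mM NaCl in 2.5 °C steps up to 60 °C.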

Data set [2] can be described thus: folding enthalpy; higher = less favourable; fluorescence melt of hairpins on a sequencing array, two-state fit. Conditions: sodium 0.088 M. The gist of the method:
as §1

GAGAACACGAAAGTGCTC (((..(((....)))))): the Tm in data set [1] is 32.9 °C. The folding enthalpy in data set [2] is -15.6 kcal/mol.

Consider GAGAACGAAAGTTCTC ((((((....)))))), for which the Tm in data set [1] is 62.4 °C. For the same sequence, the folding enthalpy in data set [2] is -36 kcal/mol.

Take GAGAACGAAAGTTGGCTC ((((((....)))..))): the Tm in data set [1] amounted to 30.6 °C. Further, the folding enthalpy in data set [2] was -19.1 kcal/mol.

Take GAGAACGAAAGTTGTCTC ((((((....)))..))): the Tm in data set [1] amounted to 43.5 °C. The folding enthalpy in data set [2] is -27.2 kcal/mol.

With GAGAACGCGAAAGCGCTC (((..(((....)))))), the Tm in data set [1] was 39 °C. Further, the folding enthalpy in data set [2] was -12.2 kcal/mol.

Consider GAGAACGGAAACGTTTTC ((.((((....)))).)), for which the Tm in data set [1] stood at 41.3 °C. The folding enthalpy in data set [2] is -25.3 kcal/mol.

In the case of GAGAAGACGAAAGTCCTC (((..(((....)))))), in data set [1], the Tm turned out to be 31.4 °C. Moreover, the folding enthalpy in data set [2] was -13.2 kcal/mol.

With GAGAAGCGAAAGCTCCTC (((.(((....))).))), the Tm in data set [1] was 45.1 °C. Further, the folding enthalpy in data set [2] is -21.7 kcal/mol.

GAGAAGGAAACTTCTC ((((((....)))))): the Tm in data set [1] was found to be 48.3 °C. Also, the folding enthalpy in data set [2] is -23.3 kcal/mol.

Turning to GAGAAGGGAAACCCTCTC ((((.((....)).)))), the Tm in data set [1] was 35.6 °C. Further, the folding enthalpy in data set [2] was -22.8 kcal/mol.

As to GAGAAGGGAAACCTTTTC ((.((((....)))).)), in data set [1], the Tm amounted to 28.8 °C. Also, in data set [2], the folding enthalpy is -28.4 kcal/mol.

For the sequence GAGAATGCGAAAGCACTC (((..(((....)))))), the Tm in data set [1] was 32 °C. Besides, in data set [2], the folding enthalpy is -9.82 kcal/mol.

On to GAGACAGGAAACCGTCTC (((((.(....).))))), for which the Tm in data set [1] was determined as 46.3 °C. Further, the folding enthalpy in data set [2] is -29.2 kcal/mol.

Consider GAGACAGGAAACTGTTTC ((.((((....)))).)), for which, in data set [1], the Tm was 37.9 °C. Further, the folding enthalpy in data set [2] is -29.1 kcal/mol.

For the sequence GAGACCGAAAGGTCCCTC ((((((....)))..))), in data set [1], the Tm came out at 44.6 °C. Also, the folding enthalpy in data set [2] is -11.1 kcal/mol.

Take GAGACCGAAAGGTGCCTC ((((((....)))..))): in data set [1], the Tm came to 31.1 °C. Besides, the folding enthalpy in data set [2] was -12.7 kcal/mol.

On to GAGACGGAAACGTCTC ((((((....)))))), for which the Tm in data set [1] turned out to be 63.3 °C. The folding enthalpy in data set [2] is -39.8 kcal/mol.

With GAGACGGGAAACCATCTC ((((.((....)).)))), in data set [1], the Tm was 36.8 °C. The folding enthalpy in data set [2] was -24.5 kcal/mol.

Regarding GAGAGACGAAAGTCGCTC (((.(((....))).))), in data set [1], the Tm came to 60.5 °C. In data set [2], the folding enthalpy was -32.3 kcal/mol.

As to GAGAGAGGAAACTCTCTC (((((((....))))))), the Tm in data set [1] came to 57.9 °C. The folding enthalpy in data set [2] was -35.4 kcal/mol.

For GAGAGCGAAAGCTACCTC ((((((....)))..))), the Tm in data set [1] was 30.1 °C. Also, the folding enthalpy in data set [2] was -10.4 kcal/mol.

GAGAGCGAAAGCTCCCTC ((((((....)))..))): the Tm in data set [1] is 44 °C. The folding enthalpy in data set [2] is -10.3 kcal/mol.

Take GAGAGCGAAAGCTGCTC ((((((....))).))): in data set [1], the Tm was 47 °C. Further, the folding enthalpy in data set [2] is -14 kcal/mol.

GAGAGCGAAAGCTTGCTC ((((((....)))..))): in data set [1], the Tm was found to be 35.5 °C. For the same sequence, the folding enthalpy in data set [2] is -10.4 kcal/mol.

On to GAGAGGGGAAACCTTCTC ((((.((....)).)))), for which the Tm in data set [1] came out at 40.3 °C. Also, the folding enthalpy in data set [2] was -27.4 kcal/mol.

Consider GAGAGTCCGAAAGGACTC (((..(((....)))))), for which the Tm in data set [1] amounted to 60.4 °C. Besides, the folding enthalpy in data set [2] is -8.55 kcal/mol.

As to GAGAGTGAAAACTCTC ((((((....)))))), the Tm in data set [1] worked out at 53.9 °C. In data set [2], the folding enthalpy is -32.1 kcal/mol.

For GAGAGTGGAAACATTCTC ((((.((....)).)))), the Tm in data set [1] stood at 38.5 °C. Besides, the folding enthalpy in data set [2] is -32.6 kcal/mol.

With GAGAGTGGAAACGTTCTC ((((..(....)..)))), the Tm in data set [1] came out at 33.9 °C. Moreover, the folding enthalpy in data set [2] was -14.4 kcal/mol.

As for GAGATAGGAAACTGTCTC ((((.((....)).)))), in data set [1], the Tm was 41.3 °C. Besides, the folding enthalpy in data set [2] is -29.5 kcal/mol.

In the case of GAGATCCGAAAGGACCTC (((.(((....))).))), the Tm in data set [1] was determined as 47.1 °C. In data set [2], the folding enthalpy was -28.4 kcal/mol.

For the sequence GAGATCGCGAAAGCGCTC (((..(((....)))))), the Tm in data set [1] was found to be 33.6 °C. The folding enthalpy in data set [2] was -8.57 kcal/mol.

GAGATCGGAAACAATCTC (((((.(....).))))): in data set [1], the Tm is 32.5 °C. Further, in data set [2], the folding enthalpy was -15.3 kcal/mol.

Take GAGATGGGAAACCATCTC (((((((....))))))): in data set [1], the Tm turned out to be 60.3 °C. Moreover, the folding enthalpy in data set [2] is -39.2 kcal/mol.

Take GAGCAACCGAAAGGTCTC (((..(((....)))))): in data set [1], the Tm stood at 30.1 °C. The folding enthalpy in data set [2] was -13.1 kcal/mol.

For GAGCAACGAAAGTTACTC (((.(((....))).))), the Tm in data set [1] was 42.9 °C. For the same sequence, in data set [2], the folding enthalpy is -26.2 kcal/mol.

The record behind these values is the array DNA melting data of Ke et al. (doi:10.1101/2024.01.08.574731).
